In data set [1] the test system is Mycobacterium tuberculosis. Nature of the data set: Antimicrobial activity against Mycobacterium tuberculosis H37Rv infected in C57BL/6J mouse assessed as bacterial load in lungs at 100 mg/kg qd administered for 8 consecutive weeks starting from 6 weeks post infection measured 24 hrs post last dose (reference value: 6.4 +/- 0.3 log10CFU). Type of data set: functional. In outline: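 C57BL/6J mice infected intratracheally with ~10² CFU M. tuberculosis H37Rv. Dosed QD, 7 days/week, for 8 weeks starting 6 weeks post-infection; killed ≥24 h after last dose. Lung homogenates plated on 7H11/10% OADC for 21 days at 37 °C. n = 3 per dose group, 7 for controls; mean (SD); ANOVA with Dunnett's test versus 14-week untreated.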

Data set [2] in a line: Oral bioavailability in CD-1 mouse at 5 mg/kg administered via gavage after 24 hrs by LC-MS/MS analysis. The settings on record: in vivo. The format is ADME, organism-based.
The target of data set [3] is T1, Leucine--tRNA ligase, cytoplasmic (Homo sapiens, UniProt Q9P2J5). Nature of the data set: Inhibition of human N-terminal 6His-tagged cytoplasmic LeuRS expressed in Escherichia coli BL21(DE3) assessed as […] after 20 mins by liquid scintillation counting analysis.
The target of data set [4] is T2, Leucine--tRNA ligase (Mycobacterium tuberculosis (strain ATCC 25618 / H37Rv), UniProt P9WFV1).
T2 sequence (P9WFV1 whole entry): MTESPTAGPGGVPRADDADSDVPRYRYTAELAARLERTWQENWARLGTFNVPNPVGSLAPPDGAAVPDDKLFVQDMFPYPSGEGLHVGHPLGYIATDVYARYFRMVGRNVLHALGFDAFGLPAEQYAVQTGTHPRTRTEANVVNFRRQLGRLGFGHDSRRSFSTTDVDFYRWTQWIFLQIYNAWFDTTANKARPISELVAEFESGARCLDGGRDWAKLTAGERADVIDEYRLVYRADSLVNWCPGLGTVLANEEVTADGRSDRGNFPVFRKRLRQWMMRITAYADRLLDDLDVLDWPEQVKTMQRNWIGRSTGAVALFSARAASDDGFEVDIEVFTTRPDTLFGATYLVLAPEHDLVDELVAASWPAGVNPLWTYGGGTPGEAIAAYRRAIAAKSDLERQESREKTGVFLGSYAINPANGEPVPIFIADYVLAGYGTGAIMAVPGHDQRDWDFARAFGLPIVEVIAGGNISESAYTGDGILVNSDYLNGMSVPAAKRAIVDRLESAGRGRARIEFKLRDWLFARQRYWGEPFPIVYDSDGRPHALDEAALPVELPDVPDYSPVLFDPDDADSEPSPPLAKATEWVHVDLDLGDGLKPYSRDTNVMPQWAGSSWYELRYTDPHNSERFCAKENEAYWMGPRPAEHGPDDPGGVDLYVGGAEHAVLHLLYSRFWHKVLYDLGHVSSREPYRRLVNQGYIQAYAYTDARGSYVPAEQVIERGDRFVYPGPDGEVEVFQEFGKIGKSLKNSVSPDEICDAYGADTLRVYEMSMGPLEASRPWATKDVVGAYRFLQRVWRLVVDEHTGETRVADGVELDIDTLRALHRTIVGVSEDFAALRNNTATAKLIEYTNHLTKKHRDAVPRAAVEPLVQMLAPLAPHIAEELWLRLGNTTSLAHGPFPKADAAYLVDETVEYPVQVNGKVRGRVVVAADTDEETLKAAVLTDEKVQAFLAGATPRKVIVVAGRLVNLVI
Kind of data set: Inhibition of Mycobacterium tuberculosis H37Rv N-terminal 6His-tagged LeuRS expressed in Escherichia coli BL21(DE3) assessed as L-[14C]leucine incorporation in to Escherichia coli tRNA after 20 mins by liquid scintillation counting analysis. Summed up: (§1)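 N-terminal His6-tagged LeuRS expressed in E. coli BL21(DE3), codon-optimized. 50 mM HEPES-KOH pH 8.0, 30 mM MgCl2, 30 mM KCl, 13 μM L-[14C]leucine, 15 μM tRNA (E. coli total; brewer's yeast for human cytoplasmic enzyme), 0.02% BSA, 1 mM DTT, 30 °C. Inhibitor preincubated 20 min, started with 4 mM ATP, TCA-quenched after 7 min, filtered, scintillation counted; four-parameter logistic IC50.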

For data set [5], the target named is T1, Leucine--tRNA ligase, cytoplasmic. Kind of data set: Inhibition of cytoplasmic LeuRS in human HepG2 cells assessed as reduction in protein synthesis preincubated for 48 hrs followed by L-[14C]leucine addition measured after 3 hrs by liquid scintillation counting analysis. Type of data set: cell-based. Summed up: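 HepG2 cells in DMEM/10% FCS, 3000 cells/well, exposed to compound dilutions (0.5% DMSO final) for 48 h at 37 °C. Medium then replaced with fresh medium containing 0.5 μCi L-[14C]leucine and the same compound levels for 3 h. Cells trypsinised, precipitated in ice-cold 20% TCA, filtered, washed, scintillation counted; curve-fit EC50; mean of at least duplicates.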

The nature of data set [6]: Clearance in CD-1 mouse at 5 mg/kg, iv after 24 hrs by LC-MS/MS analysis. Type of data set: ADME, organism-based. The settings on record: in vivo.
The target of data set [7] is T3, Leucine--tRNA ligase, mitochondrial (Homo sapiens, UniProt Q15031).
T3 sequence (Q15031 whole entry): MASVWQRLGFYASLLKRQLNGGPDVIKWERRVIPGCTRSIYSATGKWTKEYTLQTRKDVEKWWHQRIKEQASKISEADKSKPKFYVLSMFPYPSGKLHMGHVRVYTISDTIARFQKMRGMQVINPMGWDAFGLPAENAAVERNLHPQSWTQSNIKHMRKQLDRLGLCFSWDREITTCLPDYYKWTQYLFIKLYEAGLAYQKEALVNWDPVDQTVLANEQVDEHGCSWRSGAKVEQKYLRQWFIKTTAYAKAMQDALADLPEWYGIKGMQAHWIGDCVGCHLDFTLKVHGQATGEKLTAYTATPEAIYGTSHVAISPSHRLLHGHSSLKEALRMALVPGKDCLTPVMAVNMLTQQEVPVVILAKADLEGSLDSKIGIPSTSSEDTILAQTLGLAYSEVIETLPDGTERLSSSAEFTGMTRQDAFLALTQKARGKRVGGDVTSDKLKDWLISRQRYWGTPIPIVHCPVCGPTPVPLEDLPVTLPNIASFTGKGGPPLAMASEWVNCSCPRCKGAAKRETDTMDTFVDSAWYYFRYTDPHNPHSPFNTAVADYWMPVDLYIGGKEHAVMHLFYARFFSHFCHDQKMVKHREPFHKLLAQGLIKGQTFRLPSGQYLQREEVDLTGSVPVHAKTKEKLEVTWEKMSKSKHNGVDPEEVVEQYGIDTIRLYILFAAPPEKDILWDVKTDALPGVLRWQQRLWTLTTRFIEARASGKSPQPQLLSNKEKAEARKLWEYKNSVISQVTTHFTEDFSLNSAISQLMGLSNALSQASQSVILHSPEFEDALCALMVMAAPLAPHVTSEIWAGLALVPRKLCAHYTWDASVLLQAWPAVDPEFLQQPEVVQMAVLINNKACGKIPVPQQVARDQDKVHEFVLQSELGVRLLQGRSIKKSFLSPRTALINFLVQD
Nature of the data set: Inhibition of human N-terminal 6His-tagged mitochondrial LeuRS expressed in Escherichia coli BL21(DE3) assessed as L-[14C]leucine incorporation in to Escherichia coli tRNA after 20 mins by liquid scintillation counting analysis. Summed up:
as §1

Data set [8] has as its system Mus musculus. Kind of data set: Dose normalized AUC (0 to infinity) in CD-1 mouse at 5 mg/kg, iv after 24 hrs by LC-MS/MS analysis. Type of data set: ADME, organism-based. The settings on record: in vivo.
The nature of data set [9]: Cmax in CD-1 mouse at 5 mg/kg administered via oral gavage after 24 hrs by LC-MS/MS analysis. Details: dose 5 mg/kg, route oral. The settings on record: in vivo. The format is ADME, organism-based.
Data set [10] concerns HepG2. Nature of the data set: Cytotoxicity against human HepG2 cells assessed as reduction in cell viability after 48 hrs by CellTiter-Glo assay. Type of data set: cell-based. The settings on record: HepG2, 48 h. In outline: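 HepG2 cells seeded at 10 000/well in EMEM with 5% FCS and 2 mM glutamine. After 24 h, ten 1:2 serial compound dilutions (0.5% DMSO final) added in duplicate for 48 h. Read-out by CellTiter-Glo luminescence per table footnote; the method text also describes resazurin fluorescence (ex 515/em 590 nm). Sigmoidal variable-slope fit.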
For orientation: ATP-based viability assays read luminescence as a measure of living cells.

Data set [11] deals with Mus musculus. Nature of the data set: Dose normalized AUC (0 to 24 hrs) in CD-1 mouse at 5 mg/kg administered via oral gavage by LC-MS/MS analysis. The format is ADME, organism-based. The settings on record: in vivo.
In data set [12] the test system is Mycobacterium tuberculosis. Nature of the data set: Antimicrobial activity against Mycobacterium tuberculosis H37Rv infected in C57BL/6J mouse assessed as 2 log reduction in bacterial load in lungs administered qd for 8 consecutive days starting on day 1 post infection measured 24 hrs post last dose. Type of data set: functional.
Data set [13] is described as follows: AUC (0 to infinity) in CD-1 mouse at 5 mg/kg, iv after 24 hrs by LC-MS/MS analysis. Type of data set: ADME, organism-based. Details: dose 5 mg/kg, route intravenous, time infinity. The settings on record: in vivo.
Data set [14] has as its system Mycobacterium tuberculosis. Nature of the data set: Antimicrobial activity against Mycobacterium tuberculosis H37Rv. The format is functional.
Data set [15] is described as follows: Tmax in CD-1 mouse at 5 mg/kg administered via oral gavage after 24 hrs by LC-MS/MS analysis. The settings on record: in vivo. Type of data set: ADME, organism-based.
A short description of data set [16]: Volume of distribution at steady state in CD-1 mouse at 5 mg/kg, iv after 24 hrs by LC-MS/MS analysis. The format is ADME, organism-based. The settings on record: in vivo, read-out: Vdss.
In data set [17] the test system is cytoplasmic LeuRS. Nature of the data set: Selectivity index, ratio of EC50 for inhibition of cytoplasmic LeuRS in HepG2 cells assessed as reduction in protein synthesis to MIC for Mycobacterium tuberculosis H37Rv. The format is toxicity, cell-based. The settings on record: human, read-out: Selectivity Index. Summed up: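 Ratio of HepG2 protein-synthesis EC50 to MIC against M. tuberculosis H37Rv.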

The nature of data set [18]: Half life in CD-1 mouse at 5 mg/kg, iv after 24 hrs by LC-MS/MS analysis. The format is ADME, organism-based. The settings on record: in vivo.
The nature of data set [19]: AUC (0 to 24 hrs) in CD-1 mouse at 5 mg/kg administered via oral gavage by LC-MS/MS analysis. Type of data set: ADME, organism-based. Also on record: time < 24 hr, dose 5 mg/kg, route oral. The settings on record: in vivo.

T1 sequence (Q9P2J5 whole entry): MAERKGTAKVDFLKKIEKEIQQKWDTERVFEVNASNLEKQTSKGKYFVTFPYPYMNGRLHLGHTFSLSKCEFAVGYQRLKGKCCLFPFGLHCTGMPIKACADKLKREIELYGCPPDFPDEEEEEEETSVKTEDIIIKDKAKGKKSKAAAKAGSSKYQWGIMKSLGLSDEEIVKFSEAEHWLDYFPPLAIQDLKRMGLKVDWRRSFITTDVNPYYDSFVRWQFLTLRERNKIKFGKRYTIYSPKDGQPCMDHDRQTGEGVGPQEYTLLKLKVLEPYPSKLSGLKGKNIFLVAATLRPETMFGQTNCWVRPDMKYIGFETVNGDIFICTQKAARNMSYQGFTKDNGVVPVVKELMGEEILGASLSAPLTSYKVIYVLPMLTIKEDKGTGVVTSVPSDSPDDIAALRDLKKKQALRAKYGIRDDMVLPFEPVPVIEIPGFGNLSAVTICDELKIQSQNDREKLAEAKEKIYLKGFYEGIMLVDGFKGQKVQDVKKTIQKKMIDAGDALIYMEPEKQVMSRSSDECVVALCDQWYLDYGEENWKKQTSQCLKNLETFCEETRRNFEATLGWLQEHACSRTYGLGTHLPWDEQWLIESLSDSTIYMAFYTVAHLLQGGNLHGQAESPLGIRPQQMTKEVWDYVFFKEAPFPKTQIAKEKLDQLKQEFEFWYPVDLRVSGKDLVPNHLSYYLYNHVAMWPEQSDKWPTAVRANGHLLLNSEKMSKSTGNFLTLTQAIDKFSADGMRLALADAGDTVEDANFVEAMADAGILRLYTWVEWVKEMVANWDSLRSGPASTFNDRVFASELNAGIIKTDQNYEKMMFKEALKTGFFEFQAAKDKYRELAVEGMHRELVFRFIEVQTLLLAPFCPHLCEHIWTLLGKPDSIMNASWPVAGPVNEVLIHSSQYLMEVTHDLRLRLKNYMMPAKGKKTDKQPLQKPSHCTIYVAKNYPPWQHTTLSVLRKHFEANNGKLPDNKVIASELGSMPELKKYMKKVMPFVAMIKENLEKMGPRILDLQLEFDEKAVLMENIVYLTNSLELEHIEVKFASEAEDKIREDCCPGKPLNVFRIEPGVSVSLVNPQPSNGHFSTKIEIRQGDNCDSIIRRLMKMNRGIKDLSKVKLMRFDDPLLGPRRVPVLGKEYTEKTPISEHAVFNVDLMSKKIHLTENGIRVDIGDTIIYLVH

Consider `CC(=O)NC[C@H]1CN(c2ccc(N3CCOCC3)c(F)c2)C(=O)O1` [LINEZOLID], for which the Activity in data set [1] came to 3.9 log10CFU.
In turn, `COc1ccc(Br)c2c1B(O)O[C@@H]2CN.Cl` returned a bioavailability in data set [2] of 72%. Also, the values for the IC50 in data set [3], in [4] and in data set [7] were more than 300 µM, 0.074 µM and more than 300 µM, respectively. For the same compound, the EC50 was 97 µM in data set [5] and 74.5 µM in data set [10]. The compound further yielded a clearance in data set [6] of 14.2 mL/min/kg. In addition, the AUC/dose in data set [8] came to 1.17 µg·h/mL/mg/kg; in data set [11], 0.84 µg·h/mL. Moreover, in [9], the Cmax came out at 980 ng/mL. Besides, in data set [12], the ED99 was found to be 3.8 mg/kg. Further, the AUC(0-inf) in data set [13] worked out at 5840 ng·h/mL. In [14], this compound displayed an MIC of 0.1 µM. Further, in data set [15], the Tmax was 0.25 h. In data set [16], the Vd turned out to be 2.5 L/kg. In data set [17], the selectivity ratio was 970. This compound had a half-life in [18] of 2.4 h. Further, the AUC(0-t) at 24 h in [19] was 4210 ng·h/mL.

As usually defined, the bioavailability is the share of a dose that reaches the circulation, judged against a reference dose that is usually intravenous. In general, IC50 refers to the midpoint of a concentration-inhibition curve. Usually EC50 stands for the concentration that produces a half-maximal response. In general, clearance refers to the rate of elimination divided by the concentration. Usually Cmax stands for the highest concentration seen after dosing. Usually AUC(0-inf) stands for the area under the concentration-time curve extrapolated to infinity. A higher AUC(0-inf) goes with more exposure. What is called MIC is the lowest concentration that inhibits growth of the organism. Low values mean greater potency, high ones weaker potency. The term Tmax denotes the time from dosing to the highest level. One may read the half-life as how long it takes for the measured level to halve. A lower half-life goes with fast loss. A word on the AUC(0-t): it is exposure summed from dosing to a finite time, without extrapolation to infinity. A higher AUC(0-t) goes with more exposure.

The record behind these values is ChEMBL document CHEMBL4017537, “Discovery of a Potent and Specific M. tuberculosis Leucyl-tRNA Synthetase Inhibitor: (S)-3-(Aminomethyl)-4-chloro-7-(2-hydroxyethoxy)benzo[c][1,2]oxaborol-1(3H)-ol (GSK656)” (J Med Chem, 2017).
